According to ChEMBL document CHEMBL1131521, “Structure-activity relationships for 1-phenylbenzimidazoles as selective ATP site inhibitors of the platelet-derived growth factor receptor” (J Med Chem, 1998):

Key:
[1] = biological target: Platelet-derived growth factor receptor beta (Mus musculus, UniProt P05622); test: Inhibition of phosphorylation of a random glutamate/tyrosine copolymer in lysates of transfected Sf9 insect cells overexpressing mouse platelet-derived growth factor receptor beta
Method in brief: (§1)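 Kinase source was lysate of transfected Sf9 insect cells overexpressing the receptor. Substrate was a random glutamate/tyrosine (4:1) copolymer, and the read-out was its phosphorylation. IC50 was the drug concentration (µM) giving inhibition.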

[2] = biological target: Fibroblast growth factor receptor 1 (Homo sapiens, UniProt P11362); test: Inhibition of phosphorylation of a random glutamate/tyrosine copolymer in lysates of transfected Sf9 insect cells overexpressing human fibroblast growth factor receptor 1; method in brief: as §1
[3] = biological target: Platelet-derived growth factor receptor (PDGFr) (Rattus norvegicus, UniProt P20786+Q05030); test: Inhibition of PDGF-stimulated Platelet-derived growth factor receptor autophosphorylation in rat aorta vascular smooth muscle cells.; format: functional
Method in brief: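 Rat aortic vascular smooth muscle cells, serum-starved, were exposed to compound for 2 h before stimulation with PDGF-BB at 25 ng/mL. Cell lysates or immunoprecipitates were analysed by Western blot with anti-phosphotyrosine antibody.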

Chain of Platelet-derived growth factor receptor beta (P05622 whole entry): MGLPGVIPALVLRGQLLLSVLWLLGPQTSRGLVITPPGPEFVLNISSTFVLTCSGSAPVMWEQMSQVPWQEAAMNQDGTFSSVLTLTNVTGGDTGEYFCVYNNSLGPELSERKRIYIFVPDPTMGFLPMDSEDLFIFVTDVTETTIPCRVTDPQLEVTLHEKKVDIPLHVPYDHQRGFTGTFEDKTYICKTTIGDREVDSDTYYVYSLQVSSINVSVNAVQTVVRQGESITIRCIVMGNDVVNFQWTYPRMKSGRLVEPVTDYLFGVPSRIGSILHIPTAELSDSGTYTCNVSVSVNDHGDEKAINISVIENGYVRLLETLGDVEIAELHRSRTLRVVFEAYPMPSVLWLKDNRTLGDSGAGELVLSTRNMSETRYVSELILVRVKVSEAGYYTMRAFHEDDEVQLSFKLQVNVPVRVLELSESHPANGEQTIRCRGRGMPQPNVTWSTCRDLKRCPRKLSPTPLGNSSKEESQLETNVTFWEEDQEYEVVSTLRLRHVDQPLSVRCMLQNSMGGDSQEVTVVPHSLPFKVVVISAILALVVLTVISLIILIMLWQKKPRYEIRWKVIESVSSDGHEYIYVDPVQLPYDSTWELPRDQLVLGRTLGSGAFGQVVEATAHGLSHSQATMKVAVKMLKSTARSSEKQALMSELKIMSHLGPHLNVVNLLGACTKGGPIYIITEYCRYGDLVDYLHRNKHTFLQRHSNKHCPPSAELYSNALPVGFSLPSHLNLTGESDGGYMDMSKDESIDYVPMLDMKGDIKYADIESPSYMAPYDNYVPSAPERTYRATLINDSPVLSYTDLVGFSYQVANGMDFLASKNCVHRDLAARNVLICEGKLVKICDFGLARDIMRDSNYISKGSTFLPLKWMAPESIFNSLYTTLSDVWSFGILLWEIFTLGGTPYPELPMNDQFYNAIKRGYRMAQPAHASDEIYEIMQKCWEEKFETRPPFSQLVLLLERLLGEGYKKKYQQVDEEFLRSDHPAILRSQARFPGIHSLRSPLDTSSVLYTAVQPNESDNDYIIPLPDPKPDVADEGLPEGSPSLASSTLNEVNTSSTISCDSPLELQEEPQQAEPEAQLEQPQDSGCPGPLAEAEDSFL
Chain of Fibroblast growth factor receptor 1 (P11362 whole entry): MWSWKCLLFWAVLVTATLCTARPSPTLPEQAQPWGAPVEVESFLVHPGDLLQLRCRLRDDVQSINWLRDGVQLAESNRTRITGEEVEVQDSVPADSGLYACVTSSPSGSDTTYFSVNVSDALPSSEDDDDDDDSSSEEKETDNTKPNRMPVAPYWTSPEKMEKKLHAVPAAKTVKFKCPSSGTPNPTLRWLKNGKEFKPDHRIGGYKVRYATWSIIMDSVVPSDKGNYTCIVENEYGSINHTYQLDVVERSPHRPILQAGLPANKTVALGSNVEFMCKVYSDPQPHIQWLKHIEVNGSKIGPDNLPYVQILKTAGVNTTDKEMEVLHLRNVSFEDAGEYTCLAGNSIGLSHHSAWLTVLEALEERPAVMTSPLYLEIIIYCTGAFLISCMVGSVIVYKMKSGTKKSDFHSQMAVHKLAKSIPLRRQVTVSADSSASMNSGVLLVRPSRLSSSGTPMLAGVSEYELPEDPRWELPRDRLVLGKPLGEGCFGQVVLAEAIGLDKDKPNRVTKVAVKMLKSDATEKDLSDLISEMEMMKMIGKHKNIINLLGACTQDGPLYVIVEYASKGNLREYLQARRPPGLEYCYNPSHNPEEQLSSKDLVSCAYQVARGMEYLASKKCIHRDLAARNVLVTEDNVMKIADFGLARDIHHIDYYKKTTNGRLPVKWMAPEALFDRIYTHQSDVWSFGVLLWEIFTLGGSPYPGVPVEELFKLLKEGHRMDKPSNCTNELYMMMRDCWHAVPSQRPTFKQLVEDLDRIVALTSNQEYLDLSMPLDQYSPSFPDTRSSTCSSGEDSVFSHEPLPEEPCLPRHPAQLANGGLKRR

Row | Structure (SMILES) | IC50 [1] | IC50 [2] | IC50 [3]
1 | Clc1cccc2ncn(-c3ccccc3)c12 | > 50 µM | > 50 µM | 
2 | NC(=O)c1ccc(-n2cnc3ccccc32)cc1 | 23 µM | > 50 µM | 
3 | c1ccc(-n2cnc3ccccc32)nc1 | > 50 µM | > 50 µM | 
4 | c1ccc(-n2ccc3ccccc32)cc1 | > 50 µM | > 50 µM | 
5 | COc1ccccc1-n1cnc2ccccc21 | > 50 µM | > 50 µM | 
6 | N#Cc1ccccc1-n1cnc2ccccc21 | > 50 µM | > 50 µM | 
7 | Clc1ccc2ncn(-c3ccccc3)c2c1 |  | > 50 µM | 
8 | Cc1cccc2ncn(-c3ccccc3)c12 | > 50 µM | > 50 µM | 
9 | Clc1ccccc1-n1cnc2ccccc21 | > 50 µM | > 50 µM | 
10 | Clc1ccc(-n2cnc3ccccc32)cc1 | 50 µM | > 50 µM | 
11 | NC(=O)c1ccc2ncn(-c3ccccc3)c2c1 | 25 µM | > 50 µM | 
12 | Nc1nc2ccccc2n1-c1ccccc1 | > 50 µM | > 50 µM | 
13 | COC(=O)c1ccc(-n2cnc3ccccc32)cc1 |  | 50 µM | 
14 | CC(=O)c1cccc(-n2cnc3ccccc32)c1 | 19 µM | > 50 µM | 
15 | c1ccc2c(c1)ncn2-c1ccncc1 | 12 µM | > 50 µM | 
16 | COc1cccc2c1ncn2-c1ccccc1 | 50 µM | > 50 µM | 
17 | Nc1ccc2ncn(-c3ccccc3)c2c1 | 23 µM | > 50 µM | 
18 | Cc1nc2ccccc2n1-c1ccccc1 | > 50 µM | > 50 µM | 
19 | N#Cc1ccc(-n2cnc3ccccc32)cc1 | 16 µM | > 50 µM | 
20 | Nc1ccc(-n2cnc3ccccc32)cc1 |  | > 50 µM | 2 µM
21 | O=[N+]([O-])c1ccc2c(c1)ncn2-c1ccccc1 | 16 µM | > 50 µM | 

Row | Structure (SMILES) | IC50 [1] | IC50 [2] | IC50 [3]
22 | COc1ccc2c(c1)ncn2-c1ccccc1 | 0.43 µM |  | 1.9 µM
23 | COc1cccc(-n2cnc3ccccc32)c1 | 25 µM | 50 µM | 
24 | NC(=O)c1cccc2ncn(-c3ccccc3)c12 | > 50 µM | > 50 µM | 
25 | COc1cccc2ncn(-c3ccccc3)c12 | 37 µM | 50 µM | 
26 | Clc1cccc2c1ncn2-c1ccccc1 | > 50 µM | > 50 µM | 
27 | Cc1ccccc1-n1cnc2ccccc21 | > 50 µM | > 50 µM | 
28 | Cc1cccc(-n2cnc3ccccc32)c1 | 28 µM | > 50 µM | 
29 | O=C(O)c1cccc(-n2cnc3ccccc32)c1 | > 50 µM | > 50 µM | 
30 | NC(=O)c1cccc2c1ncn2-c1ccccc1 | > 50 µM | > 50 µM | 
31 | O=[N+]([O-])c1cccc2ncn(-c3ccccc3)c12 | > 50 µM | 40 µM | 
32 | Nc1cccc(-n2cnc3ccccc32)c1 |  | > 50 µM | 
33 | O=Cc1ccc(-n2cnc3ccccc32)cc1 | 13 µM | > 50 µM | 
34 | Oc1cccc2c1ncn2-c1ccccc1 | 11 µM | > 50 µM | > 10 µM
35 | O=[N+]([O-])c1ccc(-n2cnc3ccccc32)cc1 | 30 µM | > 50 µM | 
36 | COc1ccc2ncn(-c3ccccc3)c2c1 |  | > 50 µM | > 10 µM
37 | c1ccc(-n2cnc3ccccc32)cc1 |  | > 50 µM | 2.3 µM
38 | c1ccc(-c2nc3ccccc3[nH]2)cc1 | > 50 µM | > 50 µM | 
39 | O=[N+]([O-])c1ccccc1-n1cnc2ccccc21 | > 50 µM | > 50 µM | 
40 | Nc1cccc2ncn(-c3ccccc3)c12 | > 50 µM | > 50 µM | 
41 | Cc1ccc(-n2cnc3ccccc32)cc1 | > 50 µM | > 50 µM | 
42 | COC(=O)c1cccc2c1ncn2-c1ccccc1 | > 50 µM | > 50 µM | 

Row | Structure (SMILES) | IC50 [1] | IC50 [2] | IC50 [3]
43 | c1ccc(-n2nnc3ccccc32)cc1 | > 50 µM | > 50 µM | 
44 | O=Cc1ccc2c(c1)ncn2-c1ccccc1 |  | > 50 µM | 
45 | CC(=O)c1ccc2c(c1)ncn2-c1ccccc1 | 0.86 µM |  | 
46 | Oc1ccc2c(c1)ncn2-c1ccccc1 | 0.44 µM |  | 0.13 µM
47 | Cc1cccc2c1ncn2-c1ccccc1 | > 50 µM | > 50 µM | 
48 | Clc1cccc(-n2cnc3ccccc32)c1 | 47 µM | 50 µM | 
49 | c1cncc(-n2cnc3ccccc32)c1 | > 50 µM | > 50 µM | 
50 | O=C(O)c1cccc2c1ncn2-c1ccccc1 | > 50 µM | > 50 µM | 
51 | Oc1ccccc1-n1cnc2ccccc21 | > 50 µM | > 50 µM | 
52 | COC(=O)c1ccc2c(c1)ncn2-c1ccccc1 | 0.83 µM |  | 0.15 µM
53 | CC(=O)c1ccccc1-n1cnc2ccccc21 | > 50 µM | > 50 µM | 
54 | O=Cc1ccccc1-n1cnc2ccccc21 | > 50 µM | > 50 µM | 
55 | Oc1cccc2ncn(-c3ccccc3)c12 | > 50 µM | 50 µM | 
56 | CC(=O)c1ccc(-n2cnc3ccccc32)cc1 | 24 µM | > 50 µM | 
57 | O=[N+]([O-])c1ccc2ncn(-c3ccccc3)c2c1 | 50 µM | 39 µM | 
58 | c1ccc(-n2ncc3ccccc32)cc1 | > 50 µM | > 50 µM | 
59 | Nc1ccccc1-n1cnc2ccccc21 | > 50 µM | > 50 µM | 
60 | NC(=O)c1ccc2c(c1)ncn2-c1ccccc1 | 16 µM |  | 
61 | O=C(O)c1cccc2ncn(-c3ccccc3)c12 | > 50 µM | > 50 µM | 
62 | COC(=O)c1cccc2ncn(-c3ccccc3)c12 | > 50 µM | > 50 µM | 
63 | O=[N+]([O-])c1cccc2c1ncn2-c1ccccc1 | > 50 µM | > 50 µM | 

Row | Structure (SMILES) | IC50 [1] | IC50 [2] | IC50 [3]
64 | O=C(O)c1ccccc1-n1cnc2ccccc21 | > 50 µM | > 50 µM | 
65 | O=C(O)c1ccc2ncn(-c3ccccc3)c2c1 | 50 µM | 50 µM | 
66 | NC(=O)c1ccccc1-n1cnc2ccccc21 | > 50 µM | > 50 µM | 
67 | c1ccc(C2=Nc3ccccc3NCC2)cc1 | > 50 µM | > 50 µM | 
68 | N#Cc1cccc(-n2cnc3ccccc32)c1 | > 50 µM | > 50 µM | 
69 | O=C(O)c1ccc(-n2cnc3ccccc32)cc1 | > 50 µM | > 50 µM | 
70 | Cc1ccc2ncn(-c3ccccc3)c2c1 | 40 µM | > 50 µM | 
71 | NC(=O)c1cccc(-n2cnc3ccccc32)c1 | > 50 µM | > 50 µM | 
72 | O=[N+]([O-])c1cccc(-n2cnc3ccccc32)c1 | 16 µM | 35 µM | 
73 | CCOC(=O)c1cccc(-n2cnc3ccccc32)c1 | > 50 µM | > 50 µM | 
74 | O=Cc1cccc(-n2cnc3ccccc32)c1 |  | 50 µM | 
75 | Nc1cccc2c1ncn2-c1ccccc1 | > 50 µM | > 50 µM | 
76 | Cc1ccc2c(c1)ncn2-c1ccccc1 |  | 50 µM | 
77 | COc1ccc(-n2cnc3ccccc32)cc1 | 13 µM | > 50 µM | 
78 | c1ccc(-n2cnc3cccnc32)cc1 | 28 µM | > 50 µM | 
79 | CCOC(=O)c1ccccc1-n1cnc2ccccc21 | > 50 µM | > 50 µM | 
80 | Oc1ccc2ncn(-c3ccccc3)c2c1 |  | > 50 µM | 
81 | c1ccc(Cn2cnc3ccccc32)cc1 | > 50 µM | > 50 µM | 
82 | O=C(c1ccccc1)n1cnc2ccccc21 | > 50 µM | > 50 µM | 
83 | Oc1nc2ccccc2n1-c1ccccc1 | > 50 µM | > 50 µM | 
84 | COC(=O)c1ccc2ncn(-c3ccccc3)c2c1 |  | > 50 µM | 
